Molecules are shown by their SMILES. Bridge positions count the residues as written; N and C are the ends. Square brackets hold non-standard residues; d marks the D form. Peptide text beside a SMILES is read from it. Nle = CCCC[C@H](N)C(=O)O; Nva = CCC[C@H](N)C(=O)O; Abu = CC[C@H](N)C(=O)O

The results in this text go back to ChEMBL document CHEMBL3232963, “Discovery of a potent and selective α3β4 nicotinic acetylcholine receptor antagonist from an α-conotoxin synthetic combinatorial library” (J Med Chem, 2014).

The test addresses Neuronal acetylcholine receptor; alpha3/beta4 (Rattus norvegicus) (UniProt P04757+P12392). In words: Antagonist activity at rat alpha3beta4 nAChR expressed in HEK293 cells assessed as inhibition of epibatadine-induced effect at 10 uM after 30 mins by fluorescent membrane potential assay relative to mecamylamine. It counts as cell-based. The method, boiled down:
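Rat α3β4 nAChR stably expressed in HEK293 cells; crude, SPE-desalted individual peptides tested at 10 μM in HBSS with membrane potential blue dye, 30 min at 37 °C. Fluorescence change read after epibatidine (0.1 μM). Percent inhibition set against 10 μM mecamylamine taken as 100%.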
One may read the inhibition as the drop in the measured response relative to a control, in per cent. For `CCCC[C@@H]1NC(=O)[C@H](CC)NC(=O)[C@H]([C@H](C)CC)NC(=O)[C@@H]2CSSC[C@H](NC(=O)CN)C(=O)N[C@@H](CSSC[C@@H](C(=O)O)NC(=O)[C@H](Cc3ccc(O)cc3)NC1=O)C(=O)N[C@@H](CO)C(=O)N[C@@H](CCCC)C(=O)N1CCC[C@H]1C(=O)N1CCC[C@H]1C(=O)N2`, the inhibition came out at 63.8%.

As for `CCCC[C@@H]1NC(=O)[C@H](CC)NC(=O)[C@H]([C@H](C)CC)NC(=O)[C@@H]2CSSC[C@H](NC(=O)CN)C(=O)N[C@@H](CSSC[C@@H](C(=O)O)NC(=O)[C@H](Cc3ccc(O)cc3)NC1=O)C(=O)N[C@@H](CO)C(=O)N[C@@H](CCCC)C(=O)N1CCC[C@H]1C(=O)N[C@@H](CC)C(=O)N2`, the inhibition came out at 72.6%.

As to `CCCC[C@@H]1NC(=O)[C@H](CC)NC(=O)[C@H]([C@H](C)CC)NC(=O)[C@@H]2CSSC[C@H](NC(=O)CN)C(=O)N[C@@H](CSSC[C@@H](C(=O)O)NC(=O)[C@H](Cc3ccc(O)cc3)NC1=O)C(=O)N[C@@H](CO)C(=O)N[C@@H](Cc1cnc[nH]1)C(=O)N1CCC[C@H]1C(=O)N1CCC[C@H]1C(=O)N2`, the inhibition was 67.2%.

`CCCC[C@@H]1NC(=O)[C@H](Cc2c[nH]c3ccccc23)NC(=O)[C@H]([C@H](C)CC)NC(=O)[C@@H]2CSSC[C@H](NC(=O)CN)C(=O)N[C@@H](CSSC[C@@H](C(=O)O)NC(=O)[C@H](Cc3ccc(O)cc3)NC1=O)C(=O)N[C@@H](CO)C(=O)N[C@@H](CCCC)C(=O)N1CCC[C@H]1C(=O)N[C@@H](CC)C(=O)N2`: the inhibition was determined as 68.6%.

Turning to `CCCC[C@@H]1NC(=O)[C@H](Cc2c[nH]c3ccccc23)NC(=O)[C@H](Cc2ccccc2)NC(=O)[C@@H]2CSSC[C@H](NC(=O)CN)C(=O)N[C@@H](CSSC[C@@H](C(=O)O)NC(=O)[C@@H]3CCCN3C1=O)C(=O)N[C@@H](CO)C(=O)N[C@@H](Cc1cnc[nH]1)C(=O)N1CCC[C@H]1C(=O)N1CCC[C@H]1C(=O)N2` (H-GCCSHPPCFW[Nle]PC-OH; disulfide 2-8, 3-13), the inhibition came out at 15.3%.

In the case of `CCCC[C@@H]1NC(=O)[C@H](Cc2c[nH]c3ccccc23)NC(=O)[C@H](Cc2ccccc2)NC(=O)[C@@H]2CSSC[C@H](NC(=O)CN)C(=O)N[C@@H](CSSC[C@@H](C(=O)O)NC(=O)[C@H](Cc3ccc(O)cc3)NC1=O)C(=O)N[C@@H](CO)C(=O)N[C@@H](Cc1cnc[nH]1)C(=O)N1CCC[C@H]1C(=O)N1CCC[C@H]1C(=O)N2` (H-GCCSHPPCFW[Nle]YC-OH; disulfide 2-8, 3-13), the inhibition was 44%.

Turning to `CCC[C@@H]1NC(=O)[C@H](Cc2c[nH]c3ccccc23)NC(=O)[C@H](Cc2ccccc2)NC(=O)[C@@H]2CSSC[C@H](NC(=O)CN)C(=O)N[C@@H](CSSC[C@@H](C(=O)O)NC(=O)[C@@H]3CCCN3C1=O)C(=O)N[C@@H](CO)C(=O)N[C@@H](Cc1cnc[nH]1)C(=O)N1CCC[C@H]1C(=O)N1CCC[C@H]1C(=O)N2` (H-GCCSHPPCFW[Nva]PC-OH; disulfide 2-8, 3-13), the inhibition was 49%.

Turning to `CCC[C@@H]1NC(=O)[C@H](Cc2c[nH]c3ccccc23)NC(=O)[C@H](Cc2ccccc2)NC(=O)[C@@H]2CSSC[C@H](NC(=O)CN)C(=O)N[C@@H](CSSC[C@@H](C(=O)O)NC(=O)[C@H](Cc3ccc(O)cc3)NC1=O)C(=O)N[C@@H](CO)C(=O)N[C@@H](Cc1cnc[nH]1)C(=O)N1CCC[C@H]1C(=O)N1CCC[C@H]1C(=O)N2` (H-GCCSHPPCFW[Nva]YC-OH; disulfide 2-8, 3-13), the inhibition is 47.8%.

`CCCC[C@@H]1NC(=O)[C@H](CC)NC(=O)[C@H](Cc2ccccc2)NC(=O)[C@@H]2CSSC[C@H](NC(=O)CN)C(=O)N[C@@H](CSSC[C@@H](C(=O)O)NC(=O)[C@@H]3CCCN3C1=O)C(=O)N[C@@H](CO)C(=O)N[C@@H](Cc1cnc[nH]1)C(=O)N1CCC[C@H]1C(=O)N1CCC[C@H]1C(=O)N2` (H-GCCSHPPCF[Abu][Nle]PC-OH; disulfide 2-8, 3-13): the inhibition was 29.1%.
